Measurements as given in ChEMBL document CHEMBL2057080, “Synthesis, biological evaluation, and structure-activity relationships of a novel class of apurinic/apyrimidinic endonuclease 1 inhibitors” (J Med Chem, 2012).
Values after ≈ are worked out from the molar mass of the structure shown. Blank lines part the entries; values can stand above or below the compound they belong to. Active and inactive are the calls of the source. The rule behind the calls is not given here.

Tests used:
[1] = molecular target: T1, DNA repair nuclease/redox regulator APEX1 (Homo sapiens, UniProt P27695); assay: Inhibition of recombinant APE1 using […]-5'-AP-DNA as substrate incubated for 15 mins prior to substrate addition measured after 5 mins by PAGE analysis
[2] = molecular target: T1, DNA repair nuclease/redox regulator APEX1; assay: Inhibition of APE1 in human HeLa whole cell extract using […]-5'-AP-DNA as substrate assessed as activity remaining at 100 uM incubated for 15 mins prior to substrate addition measured after 5 mins by PAGE analysis relative to control
How it was run: (§1)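 HeLa whole cell extract (300 ng; KCl-extracted hypotonic lysate) was preincubated with inhibitor for 15 min at room temperature, at 100 µM or at 0–100 µM. Then 0.5 pmol 32P AP-DNA was added for 5 min at 37 °C. Samples were run on denaturing PAGE, and incision is reported relative to the no-inhibitor control, from three independent measurements.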

[3] = molecular target: T1, DNA repair nuclease/redox regulator APEX1; assay: Inhibition of human recombinant APE1 after 15 mins by fluorescence based HTS assay
How it was run: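 APE1 inhibition was measured in the fluorescence-based qHTS format at up to 57 µM. IC50 is the average of three separate experiments.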

Brain [4] = assay: Tmax in CD1 mouse brain at 30 mg/kg, ip; type: ADME, organism-based; design: dose 30 mg/kg, route intraperitoneal; settings: in vivo
How it was run: (§2)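 Male CD1 mice, 6–8 weeks old, n = 3, were given 30 mg/kg IP in 50% PEG 200 or PEG 400 plus 10% Cremophor EL in saline. Cardiac-puncture blood was taken at 0.25, 0.5, 1, 2, 4, 8, 12 and 24 h, with heparin plasma. Brain values were multiplied by 5, and LC/MS/MS was used. The brain/plasma ratio is the average over the 8 time points.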

HeLa [5] = assay: Potentiation of methyl methanesulfonate cytotoxic activity against human HeLa cells assessed as decrease in cell viability at 2.5 to 5 uM incubated for 8 hrs measured after 56 hrs post compound wash-out by Hoechst 33342 staining-based assay; type: functional
[6] = molecular target: T1, DNA repair nuclease/redox regulator APEX1; assay: Inhibition of APE1 in human HeLa cells assessed as accumulation of genomic AP sites at 7.5 uM after 24 hrs by aldehyde reactive probe-based assay relative to control; type: cell-based
How it was run: (§3)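 HeLa cells at 80% confluency were treated for 24 h at 37 °C with DMSO, 275 µM MMS, or 7.5 µM inhibitor, alone or combined with MMS. Genomic DNA (100 ng/µL) was labelled with Aldehyde Reactive Probe and AP sites were quantified, in triplicate. Significance was tested by Student's t test.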

Liver = assay: Half life in mouse liver microsomes; type: ADME, Microsome
How it was run: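 Stability in mouse liver microsomes reported as T1/2. Done by a contract lab, and values are the average of two experiments.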

Plasma [7] = assay: Half life in mouse plasma; type: ADME, cell-free
How it was run: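 Stability in mouse plasma reported as T1/2. Done by a contract lab, and values are the average of two experiments.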

[8] = molecular target: T1, DNA repair nuclease/redox regulator APEX1; assay: Competitive inhibition of recombinant APE1 using […]-5'-AP-DNA as substrate incubated for 15 mins prior to substrate addition measured after 5 mins by Lineweaver-Burk plot analysis
How it was run: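 APE1 (~28 pM) was incubated with 0, 5, 10 or 20 µM inhibitor for 15 min at room temperature. 32P AP-DNA was added at 5–100 nM, followed by 5 min at 37 °C and denaturing PAGE. Velocities were measured, and KM and kcat came from Lineweaver–Burk plots.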

HeLa [9] = assay: Potentiation of temozolomide cytotoxic activity against human HeLa cells assessed as decrease in cell viability at 2.5 to 5 uM incubated for 8 hrs measured after 56 hrs post compound wash-out by Hoechst 33342 staining-based assay; type: functional
[10] = molecular target: T1, DNA repair nuclease/redox regulator APEX1; assay: Competitive inhibition of recombinant APE1 using […]-5'-AP-DNA as substrate assessed as decrease in APE1-DNA complex formation at 10 to 100 uM preincubated with substrate for 15 mins prior to enzyme addition measured after 5 mins by electrophoretic mobility shift assay
HeLa [11] = assay: Potentiation of temozolomide cytotoxic activity against human HeLa cells assessed as decrease in cell viability at 10 to 15 uM after 24 hrs by CellTiterGlo assay; type: functional, cell-based
How it was run: (§4)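 HeLa cells were seeded at 6K per well in DMEM/10% FBS and attached overnight. The medium was replaced with compound (5–30 µM) with or without MMS (0.4 mM) or TMZ (1 mM), followed by 24 h at 37 °C. Viability was read with CellTiter-Glo luminescence relative to DMSO, in duplicate. Combination values were normalized to the alkylating agent alone.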

[12] = Aqueous kinetic solubility of the compound in PBS at pH 7.4; type: physicochemical; settings: read-out: Kinetic_solubility
[13] = molecular target: T1, DNA repair nuclease/redox regulator APEX1; assay: Competitive inhibition of recombinant APE1 using […]-5'-AP-DNA as substrate assessed as decrease in APE1-DNA complex formation at 30 uM incubated for 10 mins prior to substrate addition measured after 5 mins by electrophoretic mobility shift assay
How it was run: (§5)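 APE1 (~28 nM) was preincubated without inhibitor (1% DMSO) or with 1, 3, 10, 30 or 100 µM inhibitor for 10 min on ice. Then 100 fmol (10 nM) 32P AP-DNA was added for 5 min on ice. Complexes were resolved on an 8% native gel and quantified by phosphorimager relative to control, in three independent replicates.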

Mus musculus = assay: Toxicity in CD1 mouse assessed as adverse effect at 30 mg/kg, ip after 24 hrs; type: organism-based; design: dose 30 mg/kg, route intraperitoneal; settings: in vivo
How it was run: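 Male CD1 mice, 6–8 weeks old, were given 30 mg/kg IP in PEG/Cremophor EL saline vehicle.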

Brain [14] = assay: Cmax in CD1 mouse brain at 30 mg/kg, ip; type: ADME, organism-based; design: dose 30 mg/kg, route intraperitoneal; settings: in vivo; how it was run: as §2
[15] = molecular target: T1, DNA repair nuclease/redox regulator APEX1; assay: Inhibition of APE1 activity in human HeLa cells assessed as fold increase in genomic AP site accumulation after 24 hrs by aldehyde reactive probe-based assay in presence of methyl methanesulfonate; type: cell-based; how it was run: as §3
Brain [16] = assay: Half life in CD1 mouse brain at 30 mg/kg, ip; type: ADME, organism-based; design: dose 30 mg/kg, route intraperitoneal; settings: in vivo; how it was run: as §2
[17] = molecular target: T1, DNA repair nuclease/redox regulator APEX1; assay: Competitive inhibition of recombinant APE1 using […]-5'-AP-DNA as substrate assessed as decrease in APE1-DNA complex formation incubated for 10 mins prior to substrate addition measured after 5 mins by electrophoretic mobility shift assay; how it was run: as §5
Plasma [18] = assay: Half life in CD1 mouse plasma at 30 mg/kg, ip; type: ADME, organism-based; design: dose 30 mg/kg, route intraperitoneal; settings: in vivo; how it was run: as §2
HeLa [19] = assay: Potentiation of methyl methanesulfonate cytotoxic activity against human HeLa cells assessed as decrease in cell viability at 10 to 15 uM after 24 hrs by CellTiterGlo assay; type: functional, cell-based; how it was run: as §4
Plasma [20] = assay: Cmax in CD1 mouse plasma at 30 mg/kg, ip; type: ADME, organism-based; design: dose 30 mg/kg, route intraperitoneal; settings: in vivo; how it was run: as §2
HeLa [21] = assay: Cytotoxicity against human HeLa cells at 30 uM after 24 hrs by CellTiterGlo assay; type: functional; how it was run: as §4
CYP2D6 = CYP2D6 (Homo sapiens, UniProt P10635); assay: Inhibition of CYP2D6 at 10 uM; type: ADME
[22] = Chemical stability of the compound in PBS at pH 7.4 assessed as compound remaining after 48 hrs; type: physicochemical; settings: buffer, pH 7.4, 48 h
How it was run: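 The compound was held in PBS pH 7.4 and the percent remaining was measured after 48 h. Done by a contract lab, and values are the average of two experiments.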

CYP3A4 = CYP3A4 (Homo sapiens, UniProt P08684); assay: Inhibition of CYP3A4 at 10 uM; type: ADME
[23] = molecular target: T1, DNA repair nuclease/redox regulator APEX1; assay: Inhibition of APE1 in human HeLa whole cell extract using […]-5'-AP-DNA as substrate at 10 uM incubated for 15 mins prior to substrate addition measured after 5 mins by PAGE analysis; how it was run: as §1
Plasma [24] = assay: Tmax in CD1 mouse plasma at 30 mg/kg, ip; type: ADME, organism-based; design: dose 30 mg/kg, route intraperitoneal; settings: in vivo; how it was run: as §2
HeLa [25] = assay: Potentiation of methyl methanesulfonate cytotoxic activity against human HeLa cells assessed as decrease in cell viability at 5 to 10 uM after 24 hrs by CellTiterGlo assay; type: functional, cell-based; how it was run: as §4
HeLa [26] = assay: Cytotoxicity against human HeLa cells at 15 uM after 24 hrs by CellTiterGlo assay; type: functional; how it was run: as §4
HeLa [27] = assay: Potentiation of temozolomide cytotoxic activity against human HeLa cells assessed as decrease in cell viability at 1 to 2 uM incubated for 8 hrs measured after 56 hrs post compound wash-out by Hoechst 33342 staining-based assay; type: functional
HeLa [28] = assay: Potentiation of temozolomide cytotoxic activity against human HeLa cells assessed as decrease in cell viability at 5 to 10 uM after 24 hrs by CellTiterGlo assay; type: functional, cell-based; how it was run: as §4
HeLa [29] = assay: Potentiation of methyl methanesulfonate cytotoxic activity against human HeLa cells assessed as decrease in cell viability at 1 to 2 uM incubated for 8 hrs measured after 56 hrs post compound wash-out by Hoechst 33342 staining-based assay; type: functional
[30] = molecular target: T1, DNA repair nuclease/redox regulator APEX1; assay: Inhibition of human APE1 expressed in Escherichia coli rosetta using fluorescein-dabcyl-containing oligonucleotide as substrate after 5 mins by fluorescence spectrophotometry

T1 sequence (P27695 whole entry): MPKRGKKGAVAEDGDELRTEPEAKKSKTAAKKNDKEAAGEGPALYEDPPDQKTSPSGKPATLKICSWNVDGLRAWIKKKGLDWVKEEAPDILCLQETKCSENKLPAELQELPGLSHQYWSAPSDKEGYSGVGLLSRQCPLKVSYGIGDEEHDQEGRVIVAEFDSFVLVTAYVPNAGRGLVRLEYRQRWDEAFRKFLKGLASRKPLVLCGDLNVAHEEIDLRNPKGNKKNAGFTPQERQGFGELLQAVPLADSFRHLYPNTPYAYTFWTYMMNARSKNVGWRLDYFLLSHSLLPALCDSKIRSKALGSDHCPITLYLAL
Sequence of CYP3A4 (P08684 whole entry): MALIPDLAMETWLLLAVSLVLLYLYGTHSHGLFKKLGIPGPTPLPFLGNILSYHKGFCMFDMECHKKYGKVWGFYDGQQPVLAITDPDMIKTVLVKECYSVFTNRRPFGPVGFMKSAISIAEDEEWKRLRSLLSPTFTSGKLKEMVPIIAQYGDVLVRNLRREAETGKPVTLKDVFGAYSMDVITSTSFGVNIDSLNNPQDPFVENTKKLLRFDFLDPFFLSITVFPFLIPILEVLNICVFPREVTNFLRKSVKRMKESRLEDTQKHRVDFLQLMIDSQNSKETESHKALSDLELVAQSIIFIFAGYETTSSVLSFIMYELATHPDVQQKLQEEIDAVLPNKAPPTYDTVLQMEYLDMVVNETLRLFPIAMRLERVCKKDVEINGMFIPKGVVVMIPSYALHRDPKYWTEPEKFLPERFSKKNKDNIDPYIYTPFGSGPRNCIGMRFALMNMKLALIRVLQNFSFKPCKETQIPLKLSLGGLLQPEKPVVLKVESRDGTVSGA
Sequence of CYP2D6 (P10635 whole entry): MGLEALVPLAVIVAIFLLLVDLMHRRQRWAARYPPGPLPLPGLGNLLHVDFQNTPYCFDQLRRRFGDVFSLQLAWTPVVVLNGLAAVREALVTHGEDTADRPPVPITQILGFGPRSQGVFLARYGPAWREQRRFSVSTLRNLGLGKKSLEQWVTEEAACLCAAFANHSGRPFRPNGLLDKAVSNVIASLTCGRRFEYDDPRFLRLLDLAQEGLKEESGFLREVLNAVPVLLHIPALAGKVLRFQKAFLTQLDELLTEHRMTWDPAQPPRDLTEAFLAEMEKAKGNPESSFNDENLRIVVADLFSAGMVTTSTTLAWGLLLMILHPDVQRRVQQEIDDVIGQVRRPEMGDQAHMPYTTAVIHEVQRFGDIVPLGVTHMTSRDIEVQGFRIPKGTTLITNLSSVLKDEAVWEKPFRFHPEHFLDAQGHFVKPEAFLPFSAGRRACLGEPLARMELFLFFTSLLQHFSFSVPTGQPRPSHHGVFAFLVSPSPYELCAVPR

Structure (SMILES): O=C(Nc1sc2c(c1-c1nc3ccccc3s1)CCNC2)C(F)F
IC50 [1]: 4 µM | Activity [2]: 38% | IC50 [3]: 3.8 µM

Structure (SMILES): CC(=O)Nc1sc2c(c1-c1nc3ccccc3s1)CNC2
Tmax (Brain [4]): 0.25 h | Activity (HeLa [5]): Active | inhibition [6]: Active | t1/2 (Liver): 0.13 h | t1/2 (Plasma [7]): 3.55 h | inhibition [8]: Active | Activity (HeLa [9]): Active | inhibition [10]: Active | Activity (HeLa [11]): Active | solubility kinetic [12]: 51.6 µM (≈ 16.3 µg/mL) | inhibition [13]: Active | Activity (Mus musculus): Non-toxic | Cmax (Brain [14]): 92 µM | fold change (FC) [15]: 3 | t1/2 (Brain [16]): 2.5 h | inhibition [17]: Dose-dependent effect | t1/2 (Plasma [18]): 5 h | Activity (HeLa [19]): Active | Cmax (Plasma [20]): 36 µM | Activity (HeLa [21]): 50% | inhibition at 10 µM (CYP2D6): 39% | Activity [2]: 0.1% | Stability [22]: 100% | inhibition at 10 µM (CYP3A4): 50% | IC50 [3]: 3.3 µM | inhibition [23]: Active | Tmax (Plasma [24]): 0.25 h

Structure (SMILES): CC(=O)Nc1sc2c(c1-c1nc(-c3ccccc3)cs1)CCN(C(C)C)C2
IC50 [1]: 3 µM | Activity [2]: 15% | IC50 [3]: 2.9 µM

Structure (SMILES): Cc1cc(C)c2c(N)c3cccc(C)c3nc2n1
IC50 [30]: 32 µM | IC50 [3]: 32 µM

Further lines, with some results ahead:

Tmax (Brain [4]): 0.25 h | inhibition [6]: Active | t1/2 (Liver): 1.33 h | t1/2 (Plasma [7]): > 4.17 h | inhibition [8]: Active | IC50 [1]: 12 µM | inhibition [10]: Active | solubility kinetic [12]: 20.4 µM (≈ 7.58 µg/mL) | inhibition [13]: Active | Cmax (Brain [14]): 217 µM | fold change (FC) [15]: 3 | t1/2 (Brain [16]): 1 h | inhibition [17]: Dose-dependent effect | t1/2 (Plasma [18]): 2.1 h | Cmax (Plasma [20]): 16 µM | inhibition at 10 µM (CYP2D6): 0% | Activity [2]: 0.6% | Stability [22]: 100% | inhibition at 10 µM (CYP3A4): 53% | IC50 [3]: 2 µM | Tmax (Plasma [24]): 0.25 h
Structure (SMILES): CC(=O)Nc1sc2c(c1-c1nc3ccccc3s1)CCN(C(C)C)C2
Activity (HeLa [25]): Active | Activity (HeLa [26]): 50% | Activity (HeLa [27]): Active | Activity (HeLa [28]): Active | Activity (Mus musculus): Non-toxic | Activity (HeLa [29]): Active

IC50 [1]: 14 µM | Activity [2]: 14% | IC50 [3]: 12.9 µM
Structure (SMILES): CC(=O)Nc1sc2c(c1-c1nc3ccccc3s1)CCCN(C(C)C)C2

IC50 [1]: 13 µM | Activity [2]: 12% | IC50 [3]: 20.4 µM
Structure (SMILES): CC(=O)Nc1sc2c(c1-c1nc3ccccc3o1)CCN(C(C)C)C2
